For one data set, the system named is MCF-7. Put plainly: Antiproliferation assay. The format is cell-based. The following applies: Homo sapiens, MCF7, 24 h, read-out: IC50 = mean ± SD, MCF-7. In a few lines: (§1)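 Cell lines were grown at 37 °C under 5% CO2 in their own media: A549 in DMEM/F12, H446 in RPMI 1640, and HeLa, MCF-7, L02 and BEAS-2B in high-glucose DMEM with L-glutamine, with 10% FBS and penicillin/streptomycin. Cells were seeded in 96-well plates and exposed to test compounds or reference agents at 37 °C for 24 h. CCK-8 was added for 2 h and absorbance read at 450 nm.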

The next data set deals with Hela. Put plainly: Antiproliferation assay. In kind it is cell-based. The following applies: Homo sapiens, 24 h, read-out: IC50 = mean ± SD, Hela. A digest of the protocol:
as §1

A further data set has as its system A549. Put plainly: Antiproliferation assay. The following applies: Homo sapiens, A549, 24 h, read-out: IC50 = mean ± SD, A549. In kind it is cell-based. In a few lines: as §1
The subject of the next data set is H446. Put plainly: Antiproliferation assay. In kind it is cell-based. The settings on record: Homo sapiens, NCI-H446, 24 h, read-out: IC50 = mean ± SD, H446. A digest of the protocol: as §1
For another data set, the system named is BEAS-2B. Put plainly: Antiproliferation assay. In kind it is cell-based. The following applies: Homo sapiens, 24 h, read-out: IC50 = mean ± SD, BEAS-2B. A digest of the protocol:
as §1

For a further data set, the system named is L02. In words: Antiproliferation assay. The format is cell-based. The settings on record: Homo sapiens, L02, 24 h, read-out: IC50 = mean ± SD, L02. A digest of the protocol: as §1
Data set [1] relates to interphase microtubules of A549 cells (tubulin). Put plainly: Confocal microscopy / western blot of tubulin depolymerization. In kind it is cell-based, human. The settings on record: A549, 24 h; E5 0.5 and 1.0 µM, colchicine 1.0 µM, etoposide 1.0 µM. (In general: Immunoblotting shows a protein as a band on a membrane.)
The test system of data set [2] is A549 cells. Put plainly: Wound healing migration assay. In kind it is cell-based, human. The settings on record: A549, 24 h; E5 0.5, 1.0 and 2.0 µM, etoposide 1.0 µM. In a few lines:
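Scratch assay: A549 cells were grown to 85% confluence in 6-well plates, scratched with a pipette tip and washed with PBS. They were then incubated at 37 °C for 24 h with 0.1% DMSO, test compound (0.5, 1.0 or 2.0 µM) or reference agents (1.0 µM). Wounds were imaged at 0 and 24 h, and inhibition of migration was expressed relative to control.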

For a further data set, the system named is A549 xenografts. In words: A549 xenograft tumour model in nude mice. In kind it is in vivo, female BALB/c nude mice. The settings on record: 2 mg/kg i.p. once every two days, eight times. A digest of the protocol: (§2)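 Female BALB/c nude mice, 5 weeks old, acclimated 1 week, then given 5.0 × 10^6 A549 cells in 0.1 mL serum-free medium subcutaneously into the left axilla. Body weight and caliper tumour size (0.5 × length × width2) were taken every two days; tumours were excised and weighed at the end.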

For data set [3], the system named is PI3K/Akt pathway in A549 cells. In words: Western blot of PI3K/Akt signalling pathway proteins. The settings on record: 24 h. The format is cell-based, human. A digest of the protocol:
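A549 cells were treated 24 h with test compound (0.1, 0.5, 1.0 or 2.0 µM), LY294002 (1.0 µM) or a reference agent (1.0 µM). Lysates were heat-denatured in non-reducing sample buffer and quantified by Bradford assay. 20 µg protein ran on 10% SDS-PAGE, transferred to PVDF and probed for PI3K, pPI3K, Akt and pAkt with GAPDH as loading control. Detection was by ECL with densitometry.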

Another data set relates to neuroblastoma cell lines. The following applies: read-out: IC50 in neuroblastoma cell lines; ref Aggarwal et al. [2012]; cited from earlier work.
Data set [4] concerns non-neuroblastoma cell lines. The following applies: read-out: IC50 in non-neuroblastoma cell lines; ref Aggarwal et al. [2012]; cited from earlier work.
Data set [5] relates to A549 cells. In words: Cell-cycle analysis. In kind it is cell-based, human. The settings on record: A549, 1.0 µM, 24 h, Figure 4C. In a few lines:
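A549 cells (5.0 × 10^4/well) adhered overnight, then received 0.1% DMSO, test compound (0.1, 0.5 or 1.0 µM) or reference agent (1.0 µM) for 24 h; a time course used 0.5 µM for 12, 24 and 36 h. Cells were fixed in 70% ethanol at 4 °C for 24 h and stained with RNase A plus propidium iodide at 4 °C for 0.5 h in the dark. Flow cytometry gated G0/G1, S and G2/M by DNA content.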

Data set [6] has as its system A549 cells. Put plainly: Mitochondrial membrane potential analysis. The settings on record: A549, JC-1, 2.0 µM, 12 h; control 4.33%. The format is cell-based, human.
Data set [7] concerns A549 cells. In words: Transwell invasion assay. In kind it is cell-based, human. The settings on record: A549, 24 h; better than PPT and etoposide at 1.0 µM.
Data set [8] concerns A549 cells. In words: Colony formation assay. In kind it is cell-based, human. The following applies: A549, versus control and PPT-treated cells.
The test system of data set [9] is Bax and Bcl-2 in A549 cells. Put plainly: Western blot of apoptosis-related proteins. The format is cell-based, human. In a few lines: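 Immunoblot of A549 lysates: heat-denatured in non-reducing sample buffer, Bradford-quantified, 20 µg protein on 10% SDS-PAGE, transferred to PVDF. Blots were probed for Bax and Bcl-2 with GAPDH as internal control, detected by ECL and quantified by densitometry. Data given as mean ± SD.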

The nature of data set [10]: Body weight of xenograft mice. The format is in vivo, female BALB/c nude mice. The following applies: E5 i.p., A549 xenograft mice, 15 days. In a few lines:
as §2

Data set [11] has as its system non-small cell lung cancer (NSCLC) cell lines. The following applies: at 2 mM; ref Chang and Szabo [2002]; cited from earlier work.

The source of these data is article PMC10896134 (Pharmaceutical Biology, 2024).

Regarding `COc1cc([C@@H]2c3cc4c(cc3[C@@H](O[C@@H]3O[C@@H]5CO[C@@H](C)O[C@H]5[C@H](O)[C@H]3O)[C@H]3COC(=O)[C@H]23)OCO4)cc(OC)c1O` [Etoposide, etoposide, reference compound], the IC50 (commonly the point on the concentration scale where inhibition reaches its midpoint) in the data set with MCF-7 amounted to 10.9 ± 0.39 µM; in the data set on Hela, 24.7 ± 0.79 µM; in the data set with A549, 9.32 ± 0.55 µM; in the data set with H446, 2.21 ± 0.42 µM; with BEAS-2B it was 67.6 ± 2.25 µM; in the data set with L02 it was 13.5 ± 1.15 µM. Also, in [1], the tubulin depolymerization entry is recorded as “did not show such an effect”. In addition, the “cell scratch healing (migration)” value in the data set on A549 cells [2] is reported as “strong inhibitory effect”. In the data set with A549 xenografts, the “tumour growth, E5 and etoposide at the same dose” value was “specific inhibitory effect”.
With `O=c1cc(N2CCOCC2)oc2c(-c3ccccc3)cccc12` [LY294002, reference compound], the “pPI3K/PI3K and pAkt/Akt ratio” value in [3] (A549, 1.0 µM) was “notable reduction”.
For the molecule `COc1ccc(S(=O)(=O)Nc2cccnc2Nc2ccc(O)cc2)cc1` [ABT-751], the figures for the half-maximal inhibitory concentration (IC50) (with neuroblastoma cell lines; in [4]) were ~1.5 µM and ~3.4 µM, respectively.
Regarding `COc1cc([C@@H]2c3cc4c(cc3[C@H](OC(=O)CCCc3ccc(NS(=O)(=O)c5cccc(Br)c5)cc3)[C@H]3COC(=O)[C@H]23)OCO4)cc(OC)c1OC` [Compound E5, (5R,5aR,8aR,9R)-8-oxo-9-(3,4,5-trimethoxyphenyl)-5,5a,6,8,8a,9-hexahydrofuro [3′,4′:6,7]naphtho[2,3-d][1,3]dioxol-5-yl4-(4-((3-bromophenyl)sulfonamido)phenyl)butanoate], the IC50 in the data set on MCF-7 was 2.91 ± 0.55 µM; in the data set with Hela, 51.3 ± 1.42 µM; in the data set on A549, 0.35 ± 0.13 µM; with H446, 2.42 ± 0.3 µM; in the data set on BEAS-2B, > 100 µM; in the data set on L02, > 100 µM. Besides, in the data set on A549 cells [5], the “cells in G2/M phase” value is 32.73%. Further, the “cells in S phase” value in the data set on A549 cells [5] is 34.09%. Also, in the data set with A549 cells [6], the “cells with low ΔΨm (ratio of cells with low membrane potential)” value came to 24.7%. Moreover, the tubulin depolymerization entry in data set [1] is “significant tubulin depolymerization”. In addition, in the data set with A549 cells [2], the “cell scratch healing (migration)” value is listed as “significantly slowed dose dependent”. The cell invasion result in the data set on A549 cells [7] is “effectively inhibited cell invasion”. For the same molecule, in the data set on A549 cells [8], the “clone formation rate and clone size” value was “lower clone formation rate and a smaller clone size”. Besides, the “expression of pPI3K and pAkt” value in data set [3] (A549, E5 0.1, 1.0 and 2.0 µM) was “down-regulated dose-dependent”. Moreover, the Bax expression result in data set [9] was “increased”. Further, the “expression of the antiapoptotic protein Bcl-2” value in data set [9] is given as “significantly decreased”. Further, the “tumour growth, E5 and etoposide at the same dose” value in the data set with A549 xenografts is “specific inhibitory effect”. Also, the “body weight of the mice” value in data set [10] is reported as “no significant changes”.
With `O=C([O-])CCCc1ccccc1.[Na+]` [sodium 4-phenylbutyrate], the “growth of NSCLC cell lines” value in data set [11] is given as “impeding the growth”.
On to `COc1cc([C@@H]2c3cc4c(cc3[C@H](OC(=O)CCCc3ccc(NS(=O)(=O)c5cc([N+](=O)[O-])ccc5C)cc3)[C@H]3COC(=O)[C@H]23)OCO4)cc(OC)c1OC` [Compound E15, (5R,5aR,8aR,9R)-8-oxo-9-(3,4,5-trimethoxyphenyl)-5,5a,6,8,8a,9-hexahydrofuro [3′,4′:6,7]naphtho[2,3-d][1,3]dioxol-5-yl4-(4-((2-methyl-5-nitrophenyl)sulfonamido)phenyl)butanoate], for which the IC50 in the data set with MCF-7 is 59.25 ± 0.42 µM; in the data set on Hela, 16.9 ± 1.01 µM; with A549 it was 7.34 ± 1.32 µM; in the data set on H446, 36.6 ± 1.59 µM; with BEAS-2B it was 97.3 ± 1.41 µM; in the data set with L02 it was > 100 µM.
Take `COc1cc([C@@H]2c3cc4c(cc3[C@H](OC(=O)CCCc3ccc(NS(=O)(=O)c5ccc([N+](=O)[O-])cc5)cc3)[C@H]3COC(=O)[C@H]23)OCO4)cc(OC)c1OC` [Compound E14, (5R,5aR,8aR,9R)-8-oxo-9-(3,4,5-trimethoxyphenyl)-5,5a,6,8,8a,9-hexahydrofuro [3′,4′:6,7]naphtho[2,3-d][1,3]dioxol-5-yl4-(4-((4-nitrophenyl)sulfonamido)phenyl)butanoate]: the IC50 in the data set on MCF-7 is 59.9 ± 1.71 µM; with Hela, 26.8 ± 0.63 µM; in the data set with A549, 11 ± 2.51 µM; with H446, 29.4 ± 2.54 µM; with BEAS-2B, > 100 µM; in the data set with L02, > 100 µM.
As to `COc1cc([C@@H]2c3cc4c(cc3[C@H](O)[C@H]3COC(=O)[C@H]23)OCO4)cc(OC)c1OC` [PPT, Podophyllotoxin, reference compound], the IC50 in the data set with MCF-7 worked out at 11.7 ± 0.45 µM; in the data set with Hela, 15.3 ± 0.58 µM; in the data set with A549 it was 14.7 ± 1.14 µM; in the data set on H446, 3.69 ± 0.38 µM; with BEAS-2B, 8.91 ± 0.72 µM; in the data set on L02, 9.42 ± 0.74 µM.
